Data: PMC4417838 (International Journal for Parasitology: Drugs and Drug …, 2015)
Values after ≈ are worked out from the molar mass of the structure shown. “Also recorded” adds a separate entry of the source. Where two headings read alike, the source gives them in different places.

Key:
P. falciparum strain Dd2 = test: Malstat assay, growth inhibition of P. falciparum Dd2; type: cell-based, Plasmodium falciparum; conditions: for Selectivity index SI (Dd2): CC50 (MCF7)/IC50 (Dd2); for IC50: Plasmodium falciparum, DD2, read-out: Mean IC50 ± SD Dd2
[1] = tested on: P. falciparum strain NF54; test: Malstat assay, growth inhibition of P. falciparum NF54; type: cell-based, Plasmodium falciparum; conditions: for Selectivity index SI (NF54): CC50 (MCF7)/IC50 (NF54); for times more potent than tryptanthrin: CQ-sensitive strain; for IC50: Plasmodium falciparum; for gain in activity over the parent compound tryptanthrin: mono-derivatization at position 8, strain not stated
MTT cytotoxicity assay = type: cell-based; conditions: human, MCF-7 cells
Solubility in DMSO = type: physicochemical; conditions: organic solvent or mixture
[2] = tested on: P. falciparum NF54 mature gametocytes; test: Exflagellation assay; type: cell-based, Plasmodium falciparum; conditions: compound at IC90 concentration, 15 min and 24 h incubation
Outline: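 Mature NF54 gametocyte cultures (from day 13) were split into two flasks, one with test compound and one with DMSO only. Aliquots taken after 15 min at 37 °C and after 24 h were activated with xanthurenic acid for 15 min, pelleted, and resuspended in medium containing 100 µM xanthurenic acid. Exflagellation centres were counted in 30 fields relative to the DMSO control. The experiment was run twice, on separately seeded cultures.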

Stability observation = type: physicochemical
[3] = tested on: P. falciparum NF54 gametocytes; test: Gametocyte toxicity test; type: cell-based, Plasmodium falciparum; conditions: nanomolar concentrations, positive control
Outline: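 NF54 was seeded at 1–2% parasitemia and 5% hematocrit in RPMI/HEPES/hypoxanthine/bicarbonate with 10% human serum, under 5% O2/5% CO2/90% N2 at 37 °C, with medium changed daily. Stage II gametocytes were plated in triplicate with compound for 48 h, then kept in compound-free medium to day 7. Stage IV–V gametocytes per 1000 erythrocytes were counted on Giemsa smears and normalised to the DMSO control; means were compared by one-way ANOVA with Tukey's test.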

[4] = NF54, read-out: Mean IC50 ± SD NF54
[5] = DD2|NF54, read-out: IC50 (considered not effective)

SMILES | Selectivity index SI (Dd2) (P. falciparum strain Dd2) | IC50 (P. falciparum strain Dd2) | Selectivity index SI (NF54) [1] | IC50 [1, 4] | CC50 (MTT cytotoxicity assay) | also measured
O=C1c2cc(Br)ccc2-n2c1nc1ccc(Cl)cc1c2=O [BT2, 8-Bromo-2-chloro-indolo [2,1-b] quinazoline-6,12-dione] | >800 | 123 ± 62 nM | >2000 | 36 ± 24 nM | > 100000 nM | times more potent than tryptanthrin [1]: at least 5
O=C1c2ccccc2-n2c1nc1ccccc1c2=O [TRYP, indolo-[2,1-b]-quinazoline-6, 12-Dione, reference compound] |  | 114 ± 17 nM |  | 288 ± 87 nM | 45900 ± 700 nM | 
Cc1ccc2c(c1)C(=O)c1nc3ccccc3c(=O)n1-2 [Compound T1, 8-Methyl-indolo [2,1-b] quinazoline-6,12-dione] | >400 | 216 ± 116 nM | >1000 | 85 ± 37 nM | > 100000 nM | gain in activity over the parent compound tryptanthrin [1]: approximately three times
O=C1c2cc([N+](=O)[O-])ccc2-n2c1nc1cc(Cl)ccc1c2=O [NT1, 3-Chloro-8-nitro-indolo [2,1-b] quinazoline-6,12-dione] | 168.7 | 31 ± 5 nM | 155.9 | 33 ± 4 nM | 5150 ± 110 nM | times more active than tryptanthrin (P. falciparum strain Dd2; CQ-resistant strain): 3.3; times more potent than tryptanthrin [1]: at least 5; IC50 ([1]; NF54): 30 nM; solubility (Solubility in DMSO): 10 mM (≈ 3280 µg/mL)
O=C1c2cc(Cl)ccc2-n2c1nc1ccccc1c2=O [Compound T7, 8-Chloro-indolo [2,1-b] quinazoline-6,12-dione] | 158.5 | 172 ± 18 nM | 286.1 | 95 ± 33 nM | 27200 ± 6680 nM | gain in activity over the parent compound tryptanthrin [1]: approximately three times
O=C(O)c1ccc2c(=O)n3c(nc2c1)C(=O)c1cc(Br)ccc1-3 [BT4, 8-Bromo-6,12-dioxo-6,12-dihydro-indolo[2,1-b] quinazoline-3-carboxylic acid] |  | > 50000 nM |  | > 50000 nM | 71000 ± 39700 nM | IC50 [1, 5]: > 50000 nM
COC(=O)c1ccc2c(=O)n3c(nc2c1)C(=O)c1cc(Br)ccc1-3 [BT5, 8-Bromo-6,12-dioxo-6,12-dihydro-indolo[2,1-b] quinazoline-3-carboxylic acid methylester] | 40 | 287 ± 24 nM | 70.9 | 162 ± 93 nM | 11500 ± 5420 nM | 
O=C1c2cc(F)ccc2-n2c1nc1ccccc1c2=O [Compound T6, 8-Fluoro-indolo [2,1-b] quinazoline-6,12-dione] | 175.6 | 100 ± 15 nM | 306.5 | 57 ± 10 nM | 17500 ± 650 nM | times more potent than tryptanthrin [1]: at least 5; gain in activity over the parent compound tryptanthrin [1]: approximately three times
COc1cc2nc3n(c(=O)c2cc1OC)-c1ccc([N+](=O)[O-])cc1C3=O [NT3, 2,3-Dimethoxy-8-nitro-indolo [2,1-b] quinazoline-6,12-dione] | 113.2 | 134 ± 47 nM | 53.6 | 283 ± 93 nM | 15200 ± 4410 nM | 
Cc1cccc2c1C(=O)c1nc3ccccc3c(=O)n1-2 [Compound T3, 7-Methyl-indolo [2,1-b] quinazoline-6,12-dione] | 29.3 | 602 ± 115 nM | 39.2 | 450 ± 98 nM | 17600 ± 300 nM | 
O=C1c2ccccc2-n2c1nc1cc(Cl)ccc1c2=O [Compound T8, 3-Chloro-indolo [2,1-b] quinazoline-6,12-dione] | 103.5 | 165 ± 81 nM | 186 | 92 ± 3 nM | 17100 ± 4260 nM | reduction of exflagellation of microgametes [2]: neither tryptanthrin nor T8 were able to significantly inhibit the exflagellation; also recorded: no influence on exflagellation
COC(=O)c1ccc2c(=O)n3c(nc2c1)C(=O)c1cc([N+](=O)[O-])ccc1-3 [NT5, 8-Nitro-6,12-dioxo-6,12-dihydro-indolo[2,1-b] quinazoline-3-carboxylic acid methyl ester] | 72.1 | 166 ± 36 nM | 71.7 | 167 ± 67 nM | 12000 ± 500 nM | 
O=C1c2cc(Br)ccc2-n2c1nc1cc(Cl)ccc1c2=O [BT1, 8-Bromo-3-chloro-indolo [2,1-b] quinazoline-6,12-dione] | 10 | 238 ± 80 nM | 66 | 36 ± 17 nM | 2380 ± 1 nM | times more potent than tryptanthrin [1]: at least 5
O=C1c2cc(Br)ccc2-n2c1nc1ccccc1c2=O [Compound T2, 8-Bromo-indolo [2,1-b] quinazoline-6,12-dione] | 110.2 | 95 ± 58 nM | 129.3 | 81 ± 8 nM | 10500 ± 1520 nM | gain in activity over the parent compound tryptanthrin [1]: approximately three times
O=C1c2ccccc2-n2c1nc1ccc([N+](=O)[O-])cc1c2=O [2-Nitrotryptanthrin] |  |  |  |  |  | stability (Stability observation): highly unstable
O=C(O)c1ccc2c(=O)n3c(nc2c1)C(=O)c1cc([N+](=O)[O-])ccc1-3 [NT4, 8-Nitro-6,12-dioxo-6,12-dihydro-indolo[2,1-b]quinazoline-3-carboxylic acid] |  | > 50000 nM |  | > 50000 nM | > 100000 nM | IC50 [1, 5]: > 50000 nM
O=C1c2cc([N+](=O)[O-])ccc2-n2c1nc1ccccc1c2=O [Compound T4, 8-Nitro-indolo [2,1-b] quinazoline-6,12-dione] | 29 | 165 ± 55 nM | 45.1 | 106 ± 38 nM | 4780 ± 490 nM | gain in activity over the parent compound tryptanthrin [1]: approximately three times
O=C1c2cc([N+](=O)[O-])ccc2-n2c1nc1ccc(Cl)cc1c2=O [NT2, 2-Chloro-8-nitro-indolo [2,1-b] quinazoline-6,12-dione] | 136.5 | 91 nM | 96.7 | 129 ± 22 nM | 12500 ± 230 nM | 
COc1cc2nc3n(c(=O)c2cc1OC)-c1ccc(Br)cc1C3=O [BT3, 8-Bromo-2,3-dimethoxy-indolo[2,1-b]quinazoline-6,12-dione] | >100 | 761 ± 194 nM | >1000 | 88 ± 41 nM | > 100000 nM | 
CC[C@H](C)[C@H](NC(=O)[C@H]([C@@H](C)CC)N(C)C(C)=O)C(=O)N[C@H](C(=O)N[C@@H](CC(C)C)C(=O)[C@@]1(C)CO1)[C@@H](C)O [epoxomicin] |  |  |  |  |  | effect on gametocytes in culture [3]: fully eliminate the gametocytes
O=C1c2cc([N+](=O)[O-])ccc2-n2c1nc1cc(Br)ccc1c2=O [NT6, 3-Bromo-8-nitro-indolo [2,1-b] quinazoline-6,12-dione] | 174 | 101 ± 68 nM | 243.3 | 72 ± 23 nM | 17500 ± 770 nM | 
CCN(CC)CCCC(C)Nc1ccnc2cc(Cl)ccc12 (stereo not drawn) [CQ, Chloroquine, reference compound] |  | 294 ± 30 nM |  | 21 ± 2 nM | > 100000 nM | times more potent against CQ-sensitive strain compared with the resistant strain ([1]; CQ-sensitive versus CQ-resistant strain): 13; IC50 ([1]; NF54): 20 nM
